Myeloid diff MLP – myeloid differentiation induction. calls only at 10 µM. 360,000 tested, 1% active. ER-HoxA9 myeloid progenitors, lysozyme-GFP differentiation, flow cytometry;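 active = normalized GFP-positive differentiation at or above the plate's own cutoff, the solvent-only control mean plus 3 SD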;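 also: cells exposed to compound for four days before flow analysis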
Vif imaging – HIV Vif inhibition; 340,000 tested, 0.35% active; HEK293T cells, Vif self-association by quenched fluorescence, imaging, 24 h; inhibition, % at 7.49 µM; AID 602346; in the data active = inhibition above about 50%, passing the limit was not always enough
Pemphigus Ab inh – inhibitors of pemphigus antibody binding to human desmoglein-3; P32926; DSG3-coupled beads, scFv-anti-DSG3-GFP binding, flow cytometry; stronger effect = lower value; binding (percent of control), % at 10 µM; 310,000 tested, 0.48% active; AID 588358;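 active = binding more than 3 SD below its plate's average and above zero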;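 also: hits lower antibody fragment binding to DSG3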
T cell HTS – T cell immune modulators affecting CD8 T cell-vesicle binding; 2C CD8+ T cell-vesicle binding, flow cytometry; stronger effect = lower value; response (vesicle binding), % at 7 µM; 330,000 tested, 0.068% active;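 active = response, share of CD8 T cells binding vesicles, and their 90th percentile fluorescence all below set limits, cut at about 80% in these data, passing the limit was not always enough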;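 also: values below 100% mean blocked vesicle binding to the CD8+ T cells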
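Test system: purified 2C TCR transgenic mouse naive CD8+ T cells. Probe or stimulus: QL9-peptide-loaded Drosophila micro-vesicles bearing Ld, ICAM-1 and B7-1. Incubation: binding step 1.5 h, 37 °C, antibody labelling 20 min, ice. Measured by: flow cytometry of vesicle-bound cells.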
* = called active by the depositor; i = inactive; ? = inconclusive; / = no result shown; + = active, no number. Hits are enriched below; roughly 1.7% of the tested compounds scored in any of these assays.

SMILES	Myeloid diff MLP	Vif imaging	Pemphigus Ab inh	T cell HTS
COc1cccc(N=C2SC(C(=O)Nc3ccccc3F)CC(=O)N2C)c1 (stereo unspecified)	i	3	101	433
COc1ccc(C2=CC(=O)C[C@H](c3ccc(OC)cc3)C2)cc1	i	17	105	i
CCc1nc2c(OCC(N)=O)cccn2c1N(C)C(=O)c1cccs1	i	0	/	/
COc1cc(OC)c(CN2CCc3c([nH]c4ccccc34)C2)cc1Br	+	0	219	282
O=C(NC1(C(F)(F)F)NC(=O)N(Cc2ccccc2)C1=O)c1cccnc1 (stereo unspecified)	i	-1	110	200
COc1ccc(N(CC(=O)Nc2c(C)cccc2C)S(=O)(=O)c2ccccc2[N+](=O)[O-])c(OC)c1	i	9	101	204
COc1ccccc1NS(=O)(=O)c1cc(NC(=O)c2sccc2C)ccc1N1CCOCC1	i	2	89	217
Cc1ccc(/C=N/NC(=O)c2cccc(NC(=O)c3ccccc3Cl)c2)o1	+	10	96	185
COc1ccc(-c2cnn3c(N)c(S(=O)(=O)c4ccccc4)cnc23)cc1	i	-10	100	294
S=c1[nH]ccn1-c1cccc(Cl)c1Cl	i	52*	112	643
O=C(O)Cn1nnc(-c2ccccc2)c1COc1ccccc1	i	8	/	/
CCc1cc(=O)[nH]c(SCCc2ccccc2)n1	i	14	100	915
CC1CCN(CC(=O)N(C)c2c(N)n(Cc3ccccc3)c(=O)[nH]c2=O)CC1	+	/	113	/
S=c1[nH]nc(CNc2ccc(Cl)cc2)n1Cc1ccccc1	i	-1	97	221
O=C(NC(=S)Nc1ccc(NC(=O)c2cccs2)cc1)c1cc2ccccc2o1	i	2	70*	296
C=C1CCC2C(C)(C)[C@H](O)CC[C@@]2(C)[C@@H]1COc1cc(=O)oc2ccccc12 (stereo partly specified)	i	1	100	0
COc1cc(OC)cc(-c2c(Sc3ccccc3)c3cc(-c4ccc5c(c4)OCCO5)ccc3n2C)c1	i	/	/	/
CCc1nc2c(OCc3ccc(F)cc3)cccn2c1N(C)C(=O)COc1ccccc1	i	-6	/	/
O=C(Nc1nc(-c2ccccc2)c(C(=O)c2ccccc2)s1)c1ccc(S(=O)(=O)N2CCCC2)cc1	i	4	-1.0*	186
O=C1C(=O)c2cccnc2-c2ncccc21	?	78*	/	/
Cc1cc(-c2nnc(SCC(=O)Nc3ccc(Cl)cn3)n2N)n[nH]1	i	55*	95	211
COc1ccc(NC(=O)c2cc(C3CCCCN3C(=O)OCc3ccccc3)on2)c(C)c1 (stereo unspecified)	i	-1	/	/
CCOC(=O)N1CCC(n2c(SCC(=O)c3ccccc3)nc3ccsc3c2=O)CC1	i	-5	85*	253
O=C(Nc1ccc2c(c1)oc1ccccc12)c1ccncc1	i	-7	-8.2*	384
Cc1ccc2[nH]cc(/C=C/c3cc[n+](C)cc3)c2c1	?	/	217	204
SMILES	Myeloid diff MLP	Vif imaging	Pemphigus Ab inh	T cell HTS
O=C(CN(c1ccc(Cl)cc1)S(=O)(=O)c1ccc(Cl)c([N+](=O)[O-])c1)NCCc1ccc(F)cc1	i	7	45*	274
CCOc1ccc(C2C=C(c3ccc(C)cc3)Nc3ncnn32)cc1 (stereo unspecified)	/	/	/	30*
CCOC(=O)C1=C(C)NC(=O)NC1c1ccc(N2CCC(c3ccccc3)=N2)cc1 (stereo unspecified)	+	14	114	156
CN(C)c1cc[n+](CC(=O)c2cccs2)cc1	+	1	94	424
COc1ccccc1C1CC(c2ccccc2)=NN1S(=O)(=O)c1ccccc1 (stereo unspecified)	i	9	97	391
O=C(CCc1ccccc1)Nc1ccc(NC(=O)c2ccco2)cc1	i	10	107	256
CCOc1ccc(N(CC)S(=O)(=O)c2ccc3c(c2)n(C)c(=O)c(=O)n3C)cc1	i	10	-11*	350
COc1ccc(-c2cc(=O)oc3c(C)c(OC(C)C(=O)Nc4ccc(CN5CCOCC5)cc4)ccc23)cc1 (stereo unspecified)	+	-2	102	144
Cc1nc(NC(=O)/C=C/c2ccco2)sc1C	?	-3	-3.5*	130
CCOC(=O)[C@]12CCCC=C1N(Cc1ccc(Cl)cc1Cl)C(=O)[C@H](CC(=O)NCC13CC4CC(CC(C4)C1)C3)C2	i	/	/	/
O=C(Nc1cccc(S(=O)(=O)N2CCCCC2)c1)[C@@H]1CCCN1S(=O)(=O)c1ccccc1C(F)(F)F	i	-11	104	/

Bioassay records as filed in PubChem.
